The values below come from ChEMBL document CHEMBL1152942, “Chemistry of renieramycins. Part 8: synthesis and cytotoxicity evaluation of renieramycin M-jorunnamycin A analogues” (Bioorg Med Chem, 2009).

The source made the active and inactive calls. The calls are words filed in the database; no cut-off is given here.

What all share (type): functional, cell-based
The test system of one assay is MDA-MB-435. Description: Cytotoxicity against human MDA-MB-435 cells after 3 days by MTT assay.
In assay [1] the test system is HCT-116. As to the kind of experiment: Cytotoxicity against human HCT116 cells after 3 days by MTT assay. Summed up:
(§1)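 HCT116 colon carcinoma cells were seeded at 1500 cells/well 24 h before treatment. They were exposed to threefold serial dilutions from 100 nM to 0.41 nM, with under 1% DMSO final (20 mM DMSO stocks), for 3 days. Growth was read by MTT absorbance at 540 nm. IC50 was taken as 50% growth inhibition relative to untreated controls, in triplicate.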

The next assay relates to QG-56. Description: Cytotoxicity against human QG56 cells at 1.4 to 100 nM after 3 days by MTT assay. For orientation: Tetrazolium dyes change colour on reduction, which living cells bring about.
For assay [2], the system named is HCT-116. As to the kind of experiment: Cytotoxicity against human HCT116 cells at 1.4 to 100 nM after 3 days by MTT assay. Summed up: as §1

For orientation: IC50 means the midpoint of a concentration-inhibition curve. For the molecule `COC1=C(C)C(=O)C2=C(C1=O)[C@@H]1[C@@H]3CC4=C(C(=O)C(OC)=C(C)C4=O)[C@H](COC(=O)C(C)C)N3[C@@H](C#N)[C@H](C2)N1C`, the IC50 stood at 10 nM in the assay on MDA-MB-435 (Homo sapiens, MDA-MB-435, 72 h) and 22 nM with HCT-116 [1] (Homo sapiens, HCT-116, 72 h).

For `COC1=C(C)C(=O)C2=C(C1=O)[C@@H]1[C@@H]3CC4=C(C(=O)C(OC)=C(C)C4=O)[C@H](COC(=O)C4CC=CCC4)N3[C@@H](C#N)[C@H](C2)N1C` (mixture of isomers), the IC50 in the assay on MDA-MB-435 (Homo sapiens, MDA-MB-435, 72 h) amounted to 27 nM; in the assay on HCT-116 [1] (Homo sapiens, HCT-116, 72 h), 43 nM.

Take `COC1=C(C)C(=O)C2=C(C1=O)[C@@H]1[C@@H]3CC4=C(C(=O)C(OC)=C(C)C4=O)[C@H](COC(C)=O)N3[C@@H](C#N)[C@H](C2)N1C` [CYANOJORUMYCIN]: the half-maximal inhibitory concentration (IC50) in the assay with MDA-MB-435 (Homo sapiens, MDA-MB-435, 72 h) was 1.4 nM; with HCT-116 [1] (Homo sapiens, HCT-116, 72 h), 3.2 nM.

Take `COC1=C(C)C(=O)C2=C(C1=O)[C@@H]1[C@@H]3CC4=C(C(=O)C(OC)=C(C)C4=O)[C@H](COC(=O)c4cnc5ccccc5c4)N3[C@@H](C#N)[C@H](C2)N1C`: the IC50 in the assay on MDA-MB-435 (Homo sapiens, MDA-MB-435, 72 h) is 3.8 nM; with HCT-116 [1] (Homo sapiens, HCT-116, 72 h), 10 nM.

Regarding `COC1=C(C)C(=O)C2=C(C1=O)[C@@H]1[C@@H]3CC4=C(C(=O)C(OC)=C(C)C4=O)[C@H](COC(=O)C4=CCCC4)N3[C@@H](C#N)[C@H](C2)N1C`, the IC50 in the assay on MDA-MB-435 (Homo sapiens, MDA-MB-435, 72 h) stood at 13 nM; with HCT-116 [1] (Homo sapiens, HCT-116, 72 h), 33 nM.

As to `COC1=C(C)C(=O)C2=C(C1=O)[C@@H]1[C@@H]3CC4=C(C(=O)C(OC)=C(C)C4=O)[C@H](COC=O)N3[C@@H](C#N)[C@H](C2)N1C`, the 50% inhibitory concentration (IC50) is 38 nM in the assay with MDA-MB-435 (Homo sapiens, MDA-MB-435, 72 h) and 38 nM in the assay on HCT-116 [1] (Homo sapiens, HCT-116, 72 h).

Regarding `CCC(=O)OC[C@H]1C2=C(C[C@H]3[C@H]4C5=C(C[C@@H]([C@H](C#N)N13)N4C)C(=O)C(C)=C(OC)C5=O)C(=O)C(C)=C(OC)C2=O` [JORUNNAMYCIN C], the IC50 was determined as 4.2 nM with MDA-MB-435 (Homo sapiens, MDA-MB-435, 72 h) and 11 nM in the assay on HCT-116 [1] (Homo sapiens, HCT-116, 72 h). In addition, in the assay on QG-56, the outcome was Active.

As to `COC1=C(C)C(=O)C2=C(C1=O)[C@@H]1[C@@H]3CC4=C(C(=O)C(OC)=C(C)C4=O)[C@H](COC(=O)c4ccccc4)N3[C@@H](C#N)[C@H](C2)N1C`, the IC50 in the assay with MDA-MB-435 (Homo sapiens, MDA-MB-435, 72 h) came to 8.6 nM; in the assay with HCT-116 [1] (Homo sapiens, HCT-116, 72 h), 25 nM.

`COC1=C(C)C(=O)C2=C(C1=O)[C@@H]1[C@@H]3CC4=C(C(=O)C(OC)=C(C)C4=O)[C@H](COC(=O)c4ccc(OC)cc4)N3[C@@H](C#N)[C@H](C2)N1C`: the IC50 in the assay with MDA-MB-435 (Homo sapiens, MDA-MB-435, 72 h) is 8.9 nM; in the assay on HCT-116 [1] (Homo sapiens, HCT-116, 72 h) it was 26 nM.

As to `COC1=C(C)C(=O)C2=C(C1=O)[C@@H]1[C@@H]3CC4=C(C(=O)C(OC)=C(C)C4=O)[C@H](COC(=O)c4ccc(Br)cc4)N3[C@@H](C#N)[C@H](C2)N1C`, the IC50 in the assay on MDA-MB-435 (Homo sapiens, MDA-MB-435, 72 h) came out at 13 nM; in the assay on HCT-116 [1] (Homo sapiens, HCT-116, 72 h), 38 nM.

As to `COC1=C(C)C(=O)C2=C(C1=O)[C@@H]1[C@@H]3CC4=C(C(=O)C(OC)=C(C)C4=O)[C@H](COC(=O)C=C(C)C)N3[C@@H](C#N)[C@H](C2)N1C`, the IC50 with MDA-MB-435 (Homo sapiens, MDA-MB-435, 72 h) turned out to be 11 nM; with HCT-116 [1] (Homo sapiens, HCT-116, 72 h) it was 27 nM.

Regarding `COC1=C(C)C(=O)C2=C(C1=O)[C@@H]1[C@@H]3CC4=C(C(=O)C(OC)=C(C)C4=O)[C@H](CO)N3[C@@H](C#N)[C@H](C2)N1C` [JOURNNAMYCIN A], the IC50 in the assay on MDA-MB-435 (Homo sapiens, MDA-MB-435, 72 h) worked out at 290 nM; with HCT-116 [1] (Homo sapiens, HCT-116, 72 h) it was 130 nM. For the same molecule, the result in the assay with QG-56 was Active.

Take `CCC(C)C(=O)OC[C@H]1C2=C(C[C@H]3[C@H]4C5=C(C[C@@H]([C@H](C#N)N13)N4C)C(=O)C(C)=C(OC)C5=O)C(=O)C(C)=C(OC)C2=O` (mixture of isomers): the IC50 in the assay on MDA-MB-435 (Homo sapiens, MDA-MB-435, 72 h) was found to be 12 nM; with HCT-116 [1] (Homo sapiens, HCT-116, 72 h), 33 nM.

Consider `COC1=C(C)C(=O)C2=C(C1=O)[C@@H]1[C@@H]3CC4=C(C(=O)C(OC)=C(C)C4=O)[C@H](COC(=O)c4ccncc4)N3[C@@H](C#N)[C@H](C2)N1C`, for which the IC50 in the assay on MDA-MB-435 (Homo sapiens, MDA-MB-435, 72 h) stood at 4.4 nM; with HCT-116 [1] (Homo sapiens, HCT-116, 72 h), 10 nM.

As to `COC1=C(C)C(=O)C2=C(C1=O)[C@@H]1[C@@H]3CC4=C(C(=O)C(OC)=C(C)C4=O)[C@H](COC(=O)c4ccccc4OC)N3[C@@H](C#N)[C@H](C2)N1C`, the IC50 in the assay with MDA-MB-435 (Homo sapiens, MDA-MB-435, 72 h) was 11 nM; in the assay with HCT-116 [1] (Homo sapiens, HCT-116, 72 h) it was 34 nM.

As for `CC=C(C)C(=O)OC[C@H]1C2=C(C[C@H]3[C@H]4C5=C(C[C@@H]([C@H](C#N)N13)N4C)C(=O)C(C)=C(OC)C5=O)C(=O)C(C)=C(OC)C2=O` [RENIERAMYCIN M], the IC50 in the assay with MDA-MB-435 (mda-mb-435) turned out to be 11 nM; with HCT-116 [1] (hct-116) it was 34 nM.

On to `CCCC(=O)OC[C@H]1C2=C(C[C@H]3[C@H]4C5=C(C[C@@H]([C@H](C#N)N13)N4C)C(=O)C(C)=C(OC)C5=O)C(=O)C(C)=C(OC)C2=O`, for which the IC50 is 12 nM in the assay with MDA-MB-435 (Homo sapiens, MDA-MB-435, 72 h) and 34 nM in the assay with HCT-116 [1] (Homo sapiens, HCT-116, 72 h).

As for `COC1=C(C)C(=O)C2=C(C1=O)[C@@H]1[C@@H]3CC4=C(C(=O)C(OC)=C(C)C4=O)[C@H](COC(=O)C4CC=CC4)N3[C@@H](C#N)[C@H](C2)N1C`, the IC50 in the assay on MDA-MB-435 (Homo sapiens, MDA-MB-435, 72 h) was determined as 13 nM; in the assay on HCT-116 [1] (Homo sapiens, HCT-116, 72 h) it was 33 nM.

For the molecule `COC1=C(C)C(=O)C2=C(C1=O)[C@@H]1[C@@H]3CC4=C(C(=O)C(OC)=C(C)C4=O)[C@H](COC(=O)c4ccnc5ccccc45)N3[C@@H](C#N)[C@H](C2)N1C`, the IC50 in the assay on MDA-MB-435 (Homo sapiens, MDA-MB-435, 72 h) turned out to be 4.1 nM; in the assay on HCT-116 [1] (Homo sapiens, HCT-116, 72 h), 10 nM.

Regarding `COC1=C(C)C(=O)C2=C(C1=O)[C@@H]1[C@@H]3CC4=C(C(=O)C(OC)=C(C)C4=O)[C@H](COC(=O)C4=CCCCC4)N3[C@@H](C#N)[C@H](C2)N1C`, the half-inhibitory concentration (IC50) stood at 29 nM in the assay on MDA-MB-435 (Homo sapiens, MDA-MB-435, 72 h) and 49 nM in the assay on HCT-116 [1] (Homo sapiens, HCT-116, 72 h).

Take `COC1=C(C)C(=O)C2=C(C1=O)[C@@H]1[C@@H]3CC4=C(C(=O)C(OC)=C(C)C4=O)[C@H](COC(=O)c4ccc([N+](=O)[O-])cc4)N3[C@@H](C#N)[C@H](C2)N1C`: the IC50 with MDA-MB-435 (Homo sapiens, MDA-MB-435, 72 h) is 9.4 nM; in the assay with HCT-116 [1] (Homo sapiens, HCT-116, 72 h) it was 26 nM.

Regarding `CCCCCC(=O)OC[C@H]1C2=C(C[C@H]3[C@H]4C5=C(C[C@@H]([C@H](C#N)N13)N4C)C(=O)C(C)=C(OC)C5=O)C(=O)C(C)=C(OC)C2=O`, the IC50 was determined as 40 nM in the assay on MDA-MB-435 (Homo sapiens, MDA-MB-435, 72 h) and 100 nM in the assay on HCT-116 [1] (Homo sapiens, HCT-116, 72 h).

With `COC1=C(C)C(=O)C2=C(C1=O)[C@@H]1[C@@H]3CC4=C(C(=O)C(OC)=C(C)C4=O)[C@H](COC(=O)C4CCCC4)N3[C@@H](C#N)[C@H](C2)N1C`, the IC50 with MDA-MB-435 (Homo sapiens, MDA-MB-435, 72 h) stood at 30 nM; in the assay on HCT-116 [1] (Homo sapiens, HCT-116, 72 h) it was 93 nM.

For `COC1=C(C)C(=O)C2=C(C1=O)[C@@H]1[C@@H]3CC4=C(C(=O)C(OC)=C(C)C4=O)[C@H](COC(C)=O)N3[C@@H](O)[C@H](C2)N1C`, the result in the assay on QG-56 and with HCT-116 [2] was Active.

Regarding `COC1=C(C)C(=O)C2=C(C1=O)[C@@H]1[C@@H]3CC4=C(C(=O)C(OC)=C(C)C4=O)[C@H](COC(=O)c4cccnc4)N3[C@@H](C#N)[C@H](C2)N1C`, the IC50 with MDA-MB-435 (Homo sapiens, MDA-MB-435, 72 h) came out at 3.5 nM; in the assay with HCT-116 [1] (Homo sapiens, HCT-116, 72 h) it was 7.9 nM.

In the case of `COC1=C(C)C(=O)C2=C(C1=O)[C@@H]1[C@@H]3CC4=C(C(=O)C(OC)=C(C)C4=O)[C@H](COC(=O)CCCl)N3[C@@H](C#N)[C@H](C2)N1C`, the IC50 in the assay with MDA-MB-435 (Homo sapiens, MDA-MB-435, 72 h) was determined as 12 nM; in the assay with HCT-116 [1] (Homo sapiens, HCT-116, 72 h), 16 nM.

Consider `COC1=C(C)C(=O)C2=C(C1=O)[C@@H]1[C@@H]3CC4=C(C(=O)C(OC)=C(C)C4=O)[C@H](COC(=O)c4ccc5ccccc5n4)N3[C@@H](C#N)[C@H](C2)N1C`, for which the concentration for half-maximal inhibition (IC50) is 4.2 nM in the assay on MDA-MB-435 (Homo sapiens, MDA-MB-435, 72 h) and 11 nM with HCT-116 [1] (Homo sapiens, HCT-116, 72 h).

Take `COC1=C(C)C(=O)C2=C(C1=O)[C@@H]1[C@@H]3CC4=C(C(=O)C(OC)=C(C)C4=O)[C@H](COC(=O)c4ccccn4)N3[C@@H](C#N)[C@H](C2)N1C`: the IC50 in the assay with MDA-MB-435 (Homo sapiens, MDA-MB-435, 72 h) is 1.4 nM; in the assay with HCT-116 [1] (Homo sapiens, HCT-116, 72 h), 3.3 nM.

With `C/C=C(/C)C(=O)OC[C@H]1C2=C(C[C@H]3[C@H]4C5=C(C[C@@H]([C@H](C#N)N13)N4C)C(=O)C(C)=C(OC)C5=O)C(=O)C(C)=C(OC)C2=O` [RENIERAMYCIN M], the figures for the IC50 in the assay with MDA-MB-435 (mda-mb-435) and in the assay on HCT-116 [1] (hct-116) were 3.8 nM and 9.4 nM, respectively.
